Legend:
[1] = melting temperature; fluorescence melt of hairpins on a sequencing array, two-state fit, raised by 9.35 °C to match UV melts; settings: sodium 0.088 M
Method in brief: (§1)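 Two-state fits, bootstrapped, provided melting temperature and folding enthalpy from Cy3 fluorescence normalised to pre-quench Cy3 and to control constructs. Library hairpins with annealed Cy3 and quencher oligos were imaged on a sequenced MiSeq flow cell in 50 mM Na-HEPES pH 8.0, 25 mM NaCl, at 2.5 °C intervals up to 60 °C. Four replicates were combined with inverse-variance weighting. A 9.35 °C upward shift was applied to fitted temperatures to match UV melts.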

[2] = folding enthalpy; higher = less favourable; fluorescence melt of hairpins on a sequencing array, two-state fit; settings: sodium 0.088 M
Method in brief: as §1

| Sequence | Tm [1] | folding enthalpy [2] |
| --- | --- | --- |
| GATCGCGAAAGCGAGATC ((((((....)))..))) | 60.6 °C | -13.8 kcal/mol |
| GATCGGGGCCCCGATC ((((((....)))))) | 68.6 °C | -55 kcal/mol |
| GCTGCGCGAAAGCCCCGC ((.(.((....)).).)) | 31.8 °C | -9.96 kcal/mol |
| GGAAGGCCGAAAGGCTCC (((..(((....)))))) | 34.6 °C | -11.9 kcal/mol |
| GATCACCTAAGTGATC ((((((....)))))) | 56.4 °C | -38.9 kcal/mol |
| GGTTACCGAAAGGTCACC (((.(((....))).))) | 49.1 °C | -27.7 kcal/mol |
| GCAATCGAAAGATCTGC ((((((....))).))) | 35.2 °C | -18 kcal/mol |
| GATCGATTATCGATC ((((((...)))))) | 52.7 °C | -38.5 kcal/mol |
| GCTTAGCGAAAGCAAAGC ((((.((....)).)))) | 59.8 °C | -23.6 kcal/mol |
| GATCCCCGCAGGGATC ((((((....)))))) | 62.8 °C | -18.1 kcal/mol |
| GATAGGCCGAAAGGCATC (((..(((....)))))) | 30.3 °C | -9.82 kcal/mol |
| GCCTCAGGAAACTGGGGC (((.(((....))).))) | 56 °C | -41.9 kcal/mol |
| GCAAGCGAAAGCTCTGC ((((((....))).))) | 45.9 °C | -20 kcal/mol |
| GTCCCCCGAAAGGGAGAC (((.(((....))).))) | 56.6 °C | -30.1 kcal/mol |
| GCGATGCGAAAGCAAGGC ((..(((....)))..)) | 42.3 °C | -17.2 kcal/mol |
| GATAGCGAAAGCTCATC ((((((....))).))) | 36.5 °C | -13.3 kcal/mol |
| CGTCCCGGAAACGGTACG (((.(((....))).))) | 47.2 °C | -29.1 kcal/mol |
| GGCTTAGAAATAAGCC ((((((....)))))) | 55.4 °C | -33.4 kcal/mol |
| GCACTGCGAAAGCTCTGC (((..((....))..))) | 35.8 °C | -17.4 kcal/mol |
| GTGAAACGAAAGTTACAC (((.(((....))).))) | 46.2 °C | -29.7 kcal/mol |
| GGGGGACGAAAGTCTCCC (((.(((....))).))) | 66 °C | -34.4 kcal/mol |
| GGTCTCGAAAGAGAGACC ((((((....)))..))) | 54.9 °C | -29.6 kcal/mol |
| GCTGTGCGAAAGCTCTGC ((.(.((....)).).)) | 44.6 °C | -22.1 kcal/mol |

| Sequence | Tm [1] | folding enthalpy [2] |
| --- | --- | --- |
| GTCGGGAAACCGAC (((((....))))) | 66 °C | -24.2 kcal/mol |
| GGAGTAGGAAACTGCTCC ((((.((....)).)))) | 51.4 °C | -28.5 kcal/mol |
| GCACGTCGAAAGACCTGC (((.(((....))).))) | 45.2 °C | -28.1 kcal/mol |
| GTGTGCGAAAGCACCCAC ((((((....)))..))) | 39.3 °C | -8.11 kcal/mol |
| GCACATGAAAATGTGC ((((((....)))))) | 62.4 °C | -39.8 kcal/mol |
| GCCACGGGAAACCACGGC (((..((....))..))) | 46.5 °C | -34.4 kcal/mol |
| GAACCCGAAAGGGATTC ((((((....))).))) | 46.4 °C | -14.4 kcal/mol |
| GATCGAAATTTCGATC ((((((....)))))) | 53.7 °C | -41.2 kcal/mol |
| GGTCGCGAAAGCGCCACC ((((((....)))..))) | 47.8 °C | -11.2 kcal/mol |
| GCGCGTGGAAACACGCAC (.(((((....))))).) | 54.7 °C | -9.64 kcal/mol |
| GAGCTGGGAAACCAACTC (((.(((....))).))) | 39.9 °C | -32 kcal/mol |
| GAGCAACCGAAAGGTCTC (((..(((....)))))) | 30.1 °C | -13.1 kcal/mol |
| GTTAGGGGAAACCCTAGC (.(((((....))))).) | 40.7 °C | -21.5 kcal/mol |
| GAGTAAGAAATTACTC ((((((....)))))) | 40.1 °C | -24.5 kcal/mol |
| GCTGTTGGAAACGATAGC (((.(.(....).).))) | 32 °C | -20.9 kcal/mol |
| GTATTAGGAAACCAATAC (((((.(....).))))) | 25.9 °C | -14.2 kcal/mol |
| GTTACTGGAAACAGCAAC (((.(((....))).))) | 36 °C | -28 kcal/mol |
| GGTGATGGAAACATTACC (((.(((....))).))) | 45.2 °C | -30.2 kcal/mol |
| GGCGCTTCGAAAGAAGCC (((..(((....)))))) | 47.8 °C | -9.84 kcal/mol |
| GGTGGACGAAAGTCGACC (((.(((....))).))) | 57.2 °C | -39.9 kcal/mol |
| GCAGTGCGAAAGCTCTGC ((((.((....)).)))) | 65.8 °C | -40.3 kcal/mol |
| CGATCGGAAACGAGTTCG ((((((....)))..))) | 34.3 °C | -20.5 kcal/mol |
| CGCGGAAGGCTCCGCG ((((((....)))))) | 68.7 °C | -30.1 kcal/mol |

| Sequence | Tm [1] | folding enthalpy [2] |
| --- | --- | --- |
| GGATATGCGAAAGCATCC (((..(((....)))))) | 36.5 °C | -12.2 kcal/mol |
| GTTAGACGAAAGTCAAAC (((.(((....))).))) | 43.6 °C | -18.6 kcal/mol |
| CGGTATCGGAAACGACCG (((..(((....)))))) | 36.3 °C | -27.8 kcal/mol |
| GATCAGTACGCTGATC ((((((....)))))) | 53.8 °C | -44.1 kcal/mol |
| GTATAGGCGAAAGCCTAC (((..(((....)))))) | 31.8 °C | -8.12 kcal/mol |
| GCAAAGCGAAAGCACTGC (((..((....))..))) | 37.7 °C | -13.7 kcal/mol |
| GCTGGTGGAAACACCAAC (.(((((....))))).) | 41.3 °C | -14.4 kcal/mol |
| GATCACAGTGTGATC ((((((...)))))) | 56.6 °C | -39.9 kcal/mol |
| GCCTTTGGAAACAAAGGC (((((((....))))))) | 66.7 °C | -38.4 kcal/mol |
| GGAAACGAAAGTTCCTCC ((((((....)))..))) | 44.1 °C | -18.3 kcal/mol |
| GTTTAGGCGAAAGCCAAC (((..(((....)))))) | 33.3 °C | -10.1 kcal/mol |
| GTGATAGGAAACTATTAC ((.((((....)))).)) | 34.1 °C | -25.8 kcal/mol |
| GCCGAGCGAAAGCTTAGC ((..(((....)))..)) | 39.9 °C | -14.7 kcal/mol |
| GATCCCCCCAGGGATC ((((((....)))))) | 63.3 °C | -38.1 kcal/mol |
| GCCATGCGAAAGCGTTGC ((.(.((....)).).)) | 43.6 °C | -18.1 kcal/mol |
| GCGTATGAAAATACGC ((((((....)))))) | 63 °C | -36 kcal/mol |
| GATCAGATCCCTGATC ((((((....)))))) | 48.3 °C | -31.8 kcal/mol |
| GCTCTTGGAAACAAGGGC ((.((((....)))).)) | 50.6 °C | -38.5 kcal/mol |
| GGTCAGGGAAACCTGGTC (..((((....))))..) | 35.7 °C | -15.9 kcal/mol |
| GAACCCGAAAGGGCTTTC ((((((....)))..))) | 33.8 °C | -10.4 kcal/mol |
| GCGGTCACCCGC ((((....)))) | 56.2 °C | -24.6 kcal/mol |
| GGTACTCGAAAGAGAACC (((.(((....))).))) | 49.8 °C | -30 kcal/mol |
| GTGGCTTCGAAAGAACAC (((..(((....)))))) | 29.7 °C | -8.99 kcal/mol |

| Sequence | Tm [1] | folding enthalpy [2] |
| --- | --- | --- |
| TTTACGAAAGTAAA (((((....))))) | 42.7 °C | -13.5 kcal/mol |
| GGACACGGAAACGTGCCC ((.((((....)))).)) | 54.5 °C | -27.9 kcal/mol |
| GTCTACGAAAGTACGGAC ((((((....)))..))) | 34.1 °C | -12.1 kcal/mol |
| GGAGCCGAAAGGCTATCC ((((((....)))..))) | 38.2 °C | -8.64 kcal/mol |
| GATCTGTGAACAGATC ((((((....)))))) | 52.9 °C | -43 kcal/mol |
| GGTGCCGAAAGGCCCACC ((((((....)))..))) | 50.6 °C | -11.4 kcal/mol |
| GATCCTTGCTAGGATC ((((((....)))))) | 53.7 °C | -35.7 kcal/mol |
| GGGATAGGAAACTGTTCC ((.(.((....)).).)) | 28.6 °C | -16.5 kcal/mol |
| GATCGGCGGCCCGATC ((((((....)))))) | 55.5 °C | -35.4 kcal/mol |
| GTGATCGGAAACGATCAC (((((((....))))))) | 68.6 °C | -42.3 kcal/mol |
| GGTTGCCGAAAGGCACC (((.(((....)))))) | 59 °C | -14.5 kcal/mol |
| GAATACGAAAGTATTTTC ((((((....)))..))) | 36.9 °C | -19.9 kcal/mol |
| GTAGAGCCGAAAGGCTAC (((..(((....)))))) | 34.6 °C | -10.5 kcal/mol |
| GCTTAATCGAAAGATAGC (((..(((....)))))) | 30.8 °C | -16.4 kcal/mol |
| GATCGAACCGTCGATC ((((((....)))))) | 49.5 °C | -37 kcal/mol |
| GGCTCAGGAAACTGAACC ((.((((....)))).)) | 41.8 °C | -32.3 kcal/mol |
| GCAGCTCGAAAGAGTGC (((.(((....)))))) | 51.4 °C | -30 kcal/mol |
| GCGGTTGGAAACGACTGC ((.((.(....).)).)) | 37.8 °C | -15.3 kcal/mol |
| GGTCACGAAAGTGCACC ((((((....))).))) | 52.5 °C | -28.3 kcal/mol |
| GCTTCGCGAAAGCCCAGC (((..((....))..))) | 31.2 °C | -7.98 kcal/mol |
| GTGTTCGGAAACGAGTAC ((..(((....)))..)) | 31.2 °C | -18.9 kcal/mol |
| GGTGGGCGAAAGCCAACC (((.(((....))).))) | 64.1 °C | -28.7 kcal/mol |
| GATCTGGGAACAGATC ((((((....)))))) | 54.5 °C | -39.8 kcal/mol |
